Assay results reported in ChEMBL document CHEMBL3259617, “Design, synthesis, and biological evaluation of (e)-3,4-dihydroxystyryl aralkyl sulfones and sulfoxides as novel multifunctional neuroprotective agents” (J Med Chem, 2014).
Active and inactive are the calls of the source. No cut-off for these calls is given here.

Legend:
[1] = Antineuroinflammatory activity in mouse BV2 cells assessed as inhibition of LPS-induced nitric oxide production preincubated for 3 hrs followed by LPS challenge measured after 24 hrs by Griess assay; type: functional, cell-based; settings: BV-2
In short: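 BV2 microglia grown in high-glucose DMEM with 10% FBS and penicillin/streptomycin, 5% CO₂, 37 °C. Seeded at 4 × 10⁵ cells mL⁻¹. Compounds in DMSO, diluted in medium, added for 3 h before LPS (final 100 nM). Nitrite in medium read with an NO assay kit at 540 nm after 24 h. Inhibition calculated against the LPS-only and normal controls. IC50 obtained by linear regression.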

[2] = Cytotoxicity against mouse BV2 cells assessed as cell viability by MTT assay; type: cell-based, BV-2; design: concentration or dose not given beside the values; settings: read-out: Activity
PC-12 [3] = assay: Neuroprotective activity against 6-OHDA-induced damage in rat PC12 cells assessed as cell viability at 40 uM preincubated for 3 hrs followed by 6-OHDA challenge measured after 48 hrs by MTT assay; type: functional, cell-based
In short: (§1)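 PC12 cells grown in high-glucose DMEM with 10% FBS, 5% horse serum and penicillin/streptomycin, 5% CO₂, 37 °C. Seeded at 4 × 10⁵ cells mL⁻¹. Compounds (DMSO stock diluted in medium) applied for 3 h, then 6-OHDA at final 400 μM for 48 h. MTT read at 570 nm; viability given as % of untreated cells; mean ± SD, n = 3.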

PC-12 [4] = assay: Neuroprotective activity against H2O2-induced damage in rat PC12 cells assessed as cell viability at 5 uM preincubated for 3 hrs followed by H2O2 challenge measured after 5 hrs by MTT assay; type: functional, cell-based
In short: (§2)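 PC12 cells in high-glucose DMEM with 10% FBS, 5% horse serum and antibiotics, 37 °C, 5% CO₂, seeded at 4 × 10⁵ cells mL⁻¹. Pretreated 3 h with compounds (DMSO, diluted in medium), then challenged with H₂O₂ at final 500 μM for 5 h. MTT absorbance at 570 nm; viability relative to untreated cells (100%); mean ± SD, n = 3.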

[5] = tested on: Radical scavenging activity; assay: Antioxidant activity assessed as DPPH free radical scavenging effect after 30 mins by spectrophotometric analysis; type: functional
In short: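 Compounds and DPPH both in ethanol; equal volumes of test solution and 0.2 mM DPPH solution mixed; control was ethanol plus DPPH. Tested over 1−50 μM. Inhibition % = (A₀ − A_c)/A₀ × 100; IC50 by linear regression. Triplicate wells, three independent runs; vitamin C as reference.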

[6] = Permeability of the compound at 5 mg/mL after 18 hrs by PAMPA; type: physicochemical; settings: read-out: permeability
PC-12 [7] = assay: Neuroprotective activity against 6-OHDA-induced damage in rat PC12 cells assessed as cell viability at 5 to 10 uM preincubated for 3 hrs followed by 6-OHDA challenge measured after 48 hrs by MTT assay; type: functional, cell-based; in short: as §1
PC-12 [8] = assay: Neuroprotective activity against H2O2-induced damage in rat PC12 cells assessed as cell viability at 2.5 uM preincubated for 3 hrs followed by H2O2 challenge measured after 5 hrs by MTT assay; type: functional, cell-based; in short: as §2

Row | IC50 [1] [µM] | IC50 [5] [µM] | Papp at 18 h, 5 mg/mL [6] [×10⁻⁶ cm/s] | SMILES | viability [2] [%] | Activity (PC-12 [3]) | Activity (PC-12 [4]) | Activity (PC-12 [7]) | Activity (PC-12 [8])
1 | 11.7 | 8.8 | 3.3 | O=S(=O)(/C=C/c1ccc(O)c(O)c1)Cc1ccc(Cl)cc1 | > 90 | Active | Active | – | –
2 | 14 | 8.1 | 4.1 | [O-][S+](/C=C/c1ccc(O)c(O)c1)Cc1ccc(Cl)cc1 (stereo unspecified) | > 90 | Active | Active | – | –
3 | 36.8 | 16.2 | 4.5 | [O-][S+](/C=C/c1ccc(O)c(O)c1)CCCCc1ccccc1 (stereo unspecified) | > 90 | Active | – | – | –
4 | 15.5 | 7.8 | 4.2 | [O-][S+](/C=C/c1ccc(O)c(O)c1)Cc1ccc(C(F)(F)F)cc1 (stereo unspecified) | > 90 | Active | Active | – | –
5 | 11.9 | 9.1 | 6.4 | COc1ccc(CS(=O)(=O)/C=C/c2ccc(O)c(O)c2)cc1 | > 90 | Active | Active | – | –
6 | 30.6 | 10.5 | 5.7 | O=S(=O)(/C=C/c1ccc(O)c(O)c1)CCc1ccccc1 | > 90 | Active | Active | – | –
7 | 33 | 11.5 | 4.3 | COc1ccc(C[S+]([O-])/C=C/c2ccc(O)c(O)c2)cc1 (stereo unspecified) | > 90 | Active | Active | – | –
8 | – | – | – | O=C(/C=C/c1ccc(O)c(O)c1)OCCc1ccccc1 | – | Active | Active | Active | Active
9 | 12.6 | 9.5 | 4.7 | CC(C)(C)c1ccc(CS(=O)(=O)/C=C/c2ccc(O)c(O)c2)cc1 | > 90 | inactive | Active | – | Active
10 | 10.5 | 9.9 | 4.1 | O=S(=O)(/C=C/c1ccc(O)c(O)c1)CCCc1ccccc1 | > 90 | Active | Active | – | Active
11 | 19.8 | 17.2 | 4.1 | O=S(=O)(/C=C/c1ccc(O)c(O)c1)CCCCc1ccccc1 | > 90 | Active | – | – | –
12 | 11.6 | 8.1 | 10.1 | O=S(=O)(/C=C/c1ccc(O)c(O)c1)Cc1ccccc1 | > 90 | Active | Active | – | –
13 | 28.6 | 14.4 | 9.1 | [O-][S+](/C=C/c1ccc(O)c(O)c1)CCCc1ccccc1 (stereo unspecified) | > 90 | Active | Active | – | –
14 | 15.9 | 5.8 | 4.3 | O=S(=O)(/C=C/c1ccc(O)c(O)c1)Cc1ccc(C(F)(F)F)cc1 | > 90 | Active | Active | Active | –
15 | 9.3 | 9.9 | 5.8 | CC(C)(C)c1ccc(C[S+]([O-])/C=C/c2ccc(O)c(O)c2)cc1 (stereo unspecified) | > 90 | inactive | Active | – | –
16 | 42.6 | 11.6 | 5 | [O-][S+](/C=C/c1ccc(O)c(O)c1)CCc1ccccc1 (stereo unspecified) | > 90 | Active | – | Active | –
17 | 50.3 | 14.7 | 4.9 | [O-][S+](/C=C/c1ccc(O)c(O)c1)Cc1ccccc1 (stereo unspecified) | > 90 | Active | Active | – | –
